In ChEMBL document CHEMBL5678818, “Discovery of potent SOS1 inhibitors that block RAS activation via disruption of the RAS-SOS1 interaction” (Proc Natl Acad Sci U S A, 2019):
Activity calls are given as the source filed them. The calls are words filed in the database; no cut-off is given here.

Tests used:
[1] = biological target: G protein-coupled receptor kinase 3 (Homo sapiens) (UniProt P35626); assay: Inhibition of GRK3 (unknown origin) assessed as residual activity at 1000 nM by KINOMEscan analysis relative to control
Chain of G protein-coupled receptor kinase 3 (Homo sapiens) (P35626 whole entry): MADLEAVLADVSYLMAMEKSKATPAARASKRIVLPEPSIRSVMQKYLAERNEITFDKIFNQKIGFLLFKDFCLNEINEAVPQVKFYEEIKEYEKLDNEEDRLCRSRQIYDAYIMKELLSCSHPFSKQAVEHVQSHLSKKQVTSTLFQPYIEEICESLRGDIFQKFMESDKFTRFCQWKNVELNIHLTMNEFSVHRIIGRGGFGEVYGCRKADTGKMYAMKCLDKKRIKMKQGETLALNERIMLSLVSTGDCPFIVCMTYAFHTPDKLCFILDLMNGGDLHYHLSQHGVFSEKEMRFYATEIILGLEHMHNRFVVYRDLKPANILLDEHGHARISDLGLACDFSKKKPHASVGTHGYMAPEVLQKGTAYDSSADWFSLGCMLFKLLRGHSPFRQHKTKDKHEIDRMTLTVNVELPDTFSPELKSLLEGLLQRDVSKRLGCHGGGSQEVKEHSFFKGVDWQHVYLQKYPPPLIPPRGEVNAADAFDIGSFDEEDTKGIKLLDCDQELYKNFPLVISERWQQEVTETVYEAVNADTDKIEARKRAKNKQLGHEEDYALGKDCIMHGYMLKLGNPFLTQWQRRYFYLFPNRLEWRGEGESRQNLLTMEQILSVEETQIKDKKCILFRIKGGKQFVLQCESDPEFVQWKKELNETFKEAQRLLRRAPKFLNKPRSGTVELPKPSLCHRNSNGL

K562 = assay: Effect on total ERK level in human K562 cells incubated for 60 mins by HTRF analysis; assay type: functional, cell-based
How it was run: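 K-562 cells (wild-type KRAS) were sourced from ATCC. Cells were incubated with compound for 60 min, and total ERK was quantified alongside pERK.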

[2] = biological target: RAC-gamma serine/threonine-protein kinase (Homo sapiens) (UniProt Q9Y243); assay: Inhibition of AKT3 (unknown origin) assessed as residual activity at 100 nM by KINOMEscan analysis relative to control
[3] = biological target: Serine/threonine-protein kinase SIK2 (Homo sapiens) (UniProt Q9H0K1); assay: Inhibition of SIK2 (unknown origin) assessed as residual activity at 100 nM by KINOMEscan analysis relative to control
[4] = biological target: Dual specificity protein kinase CLK1 (Homo sapiens) (UniProt P49759); assay: Inhibition of CLK1 (unknown origin) assessed as residual activity at 100 nM by KINOMEscan analysis relative to control
[5] = biological target: Ribosomal protein S6 kinase alpha-6 (Homo sapiens) (UniProt Q9UK32); assay: Inhibition of N-terminal RSK4 […] domain 1 (unknown origin) assessed as residual activity at 100 nM by KINOMEscan analysis relative to control
Chain of Ribosomal protein S6 kinase alpha-6 (Homo sapiens) (Q9UK32 whole entry): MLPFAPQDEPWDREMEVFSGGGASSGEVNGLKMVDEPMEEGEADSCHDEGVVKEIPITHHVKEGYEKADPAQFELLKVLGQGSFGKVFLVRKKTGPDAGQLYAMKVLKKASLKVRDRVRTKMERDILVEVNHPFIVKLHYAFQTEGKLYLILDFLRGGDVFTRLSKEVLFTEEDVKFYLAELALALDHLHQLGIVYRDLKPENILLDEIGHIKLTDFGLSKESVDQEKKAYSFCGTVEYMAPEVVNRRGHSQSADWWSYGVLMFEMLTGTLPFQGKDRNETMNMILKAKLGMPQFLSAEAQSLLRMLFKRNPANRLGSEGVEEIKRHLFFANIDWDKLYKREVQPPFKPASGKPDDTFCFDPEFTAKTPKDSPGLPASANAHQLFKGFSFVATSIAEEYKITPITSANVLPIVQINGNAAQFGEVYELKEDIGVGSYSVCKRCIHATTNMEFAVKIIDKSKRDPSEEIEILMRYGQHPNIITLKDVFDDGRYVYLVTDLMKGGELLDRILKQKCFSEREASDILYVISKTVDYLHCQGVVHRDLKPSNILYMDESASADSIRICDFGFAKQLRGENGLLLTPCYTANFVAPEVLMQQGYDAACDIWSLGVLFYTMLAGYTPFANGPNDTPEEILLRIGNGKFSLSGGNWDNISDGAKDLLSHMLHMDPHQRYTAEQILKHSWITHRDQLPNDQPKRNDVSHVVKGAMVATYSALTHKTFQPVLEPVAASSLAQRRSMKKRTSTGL

[6] = biological target: Rho-associated protein kinase 2 (Homo sapiens) (UniProt O75116); assay: Inhibition of ROCK2 (unknown origin) assessed as residual activity at 100 nM by KINOMEscan analysis relative to control
Chain of Rho-associated protein kinase 2 (Homo sapiens) (O75116 whole entry, looked up): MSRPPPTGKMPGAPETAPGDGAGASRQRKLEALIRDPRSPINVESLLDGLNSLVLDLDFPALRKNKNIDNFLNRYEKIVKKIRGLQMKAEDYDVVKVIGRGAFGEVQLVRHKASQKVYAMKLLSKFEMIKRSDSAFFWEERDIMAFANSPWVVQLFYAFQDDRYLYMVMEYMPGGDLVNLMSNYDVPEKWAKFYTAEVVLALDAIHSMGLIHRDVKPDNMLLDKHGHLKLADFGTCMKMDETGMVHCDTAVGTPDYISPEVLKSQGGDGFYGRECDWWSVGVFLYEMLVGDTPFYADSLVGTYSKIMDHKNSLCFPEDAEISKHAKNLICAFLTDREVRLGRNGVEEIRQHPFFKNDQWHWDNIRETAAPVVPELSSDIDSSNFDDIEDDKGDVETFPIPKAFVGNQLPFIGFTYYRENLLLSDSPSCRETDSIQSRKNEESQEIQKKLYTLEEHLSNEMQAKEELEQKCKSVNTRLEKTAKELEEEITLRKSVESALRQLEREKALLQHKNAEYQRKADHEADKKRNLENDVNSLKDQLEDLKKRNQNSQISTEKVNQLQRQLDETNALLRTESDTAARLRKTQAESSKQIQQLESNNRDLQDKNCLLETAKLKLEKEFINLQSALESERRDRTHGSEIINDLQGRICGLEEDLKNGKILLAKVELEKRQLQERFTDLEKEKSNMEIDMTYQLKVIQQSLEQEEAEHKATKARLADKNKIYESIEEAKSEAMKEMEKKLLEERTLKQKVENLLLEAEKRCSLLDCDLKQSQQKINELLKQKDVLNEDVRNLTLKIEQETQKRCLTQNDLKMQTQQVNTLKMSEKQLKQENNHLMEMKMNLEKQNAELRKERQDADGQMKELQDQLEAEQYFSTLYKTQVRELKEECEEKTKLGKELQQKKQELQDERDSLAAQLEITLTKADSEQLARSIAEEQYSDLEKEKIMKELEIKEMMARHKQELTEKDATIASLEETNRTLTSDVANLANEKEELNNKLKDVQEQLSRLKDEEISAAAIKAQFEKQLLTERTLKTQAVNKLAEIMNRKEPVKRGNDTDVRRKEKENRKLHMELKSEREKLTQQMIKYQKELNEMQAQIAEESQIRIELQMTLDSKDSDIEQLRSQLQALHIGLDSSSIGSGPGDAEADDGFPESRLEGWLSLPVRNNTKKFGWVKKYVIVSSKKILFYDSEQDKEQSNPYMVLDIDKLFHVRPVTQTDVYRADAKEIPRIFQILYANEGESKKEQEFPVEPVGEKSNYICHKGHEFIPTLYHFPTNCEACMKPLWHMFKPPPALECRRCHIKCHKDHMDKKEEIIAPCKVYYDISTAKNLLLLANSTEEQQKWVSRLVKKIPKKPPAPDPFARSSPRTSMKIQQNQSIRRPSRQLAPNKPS

[7] = biological target: Dual specificity tyrosine-phosphorylation-regulated kinase 1B (Homo sapiens) (UniProt Q9Y463); assay: Inhibition of DYRK1B (unknown origin) assessed as residual activity at 100 nM by KINOMEscan analysis relative to control
[8] = biological target: T1, 3-phosphoinositide-dependent protein kinase 1 (Homo sapiens) (UniProt O15530); assay: Inhibition of PDPK1 (unknown origin) assessed as residual activity at 100 nM by KINOMEscan analysis relative to control
T1 sequence (whole entry): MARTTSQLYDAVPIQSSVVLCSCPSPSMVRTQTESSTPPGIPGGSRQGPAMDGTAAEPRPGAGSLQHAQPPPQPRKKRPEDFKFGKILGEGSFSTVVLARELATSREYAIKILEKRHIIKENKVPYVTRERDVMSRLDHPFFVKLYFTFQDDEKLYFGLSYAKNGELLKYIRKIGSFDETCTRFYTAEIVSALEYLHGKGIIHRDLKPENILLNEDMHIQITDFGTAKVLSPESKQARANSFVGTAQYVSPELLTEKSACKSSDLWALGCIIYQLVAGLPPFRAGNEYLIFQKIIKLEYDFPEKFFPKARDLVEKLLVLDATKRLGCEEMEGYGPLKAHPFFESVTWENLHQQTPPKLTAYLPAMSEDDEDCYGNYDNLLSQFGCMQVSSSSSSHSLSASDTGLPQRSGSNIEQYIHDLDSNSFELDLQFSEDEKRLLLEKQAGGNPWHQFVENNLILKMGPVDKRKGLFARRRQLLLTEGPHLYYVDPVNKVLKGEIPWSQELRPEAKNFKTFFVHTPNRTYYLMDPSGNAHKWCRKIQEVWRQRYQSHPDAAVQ

[9] = biological target: Serine/threonine-protein kinase tousled-like 2 (Homo sapiens) (UniProt Q86UE8); assay: Inhibition of TLK2 (unknown origin) assessed as residual activity at 100 nM by KINOMEscan analysis relative to control
[10] = biological target: Activin receptor type-2B (Homo sapiens) (UniProt Q13705); assay: Inhibition of ACVR2B (unknown origin) assessed as residual activity at 100 nM by KINOMEscan analysis relative to control
Homo sapiens = species: Homo sapiens; assay: Inhibition of N-terminal GST-tagged recombinant human SOS1 N879A mutant (564 to 1049 residues) expressed in Escherichia coli assessed as reduction in KRAS G12C mutant activation at 10 uM by HTRF analysis relative to control
[11] = biological target: T2, Dual specificity mitogen-activated protein kinase kinase 4 (Homo sapiens) (UniProt P45985); assay: Inhibition of MEK4 (unknown origin) assessed as residual activity at 100 nM by KINOMEscan analysis relative to control
T2 sequence (whole entry): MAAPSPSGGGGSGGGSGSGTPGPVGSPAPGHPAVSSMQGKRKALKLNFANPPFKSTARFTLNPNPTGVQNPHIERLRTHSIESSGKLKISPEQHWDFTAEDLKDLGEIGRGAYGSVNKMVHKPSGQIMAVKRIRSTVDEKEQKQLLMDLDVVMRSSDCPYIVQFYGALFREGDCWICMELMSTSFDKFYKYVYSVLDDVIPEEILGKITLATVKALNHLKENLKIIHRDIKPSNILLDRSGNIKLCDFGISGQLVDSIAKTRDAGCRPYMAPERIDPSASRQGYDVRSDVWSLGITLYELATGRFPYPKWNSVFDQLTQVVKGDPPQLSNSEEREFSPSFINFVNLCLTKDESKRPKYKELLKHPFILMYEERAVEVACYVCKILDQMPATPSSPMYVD

[12] = biological target: Cyclin-dependent kinase 16 (Homo sapiens) (UniProt Q00536); assay: Inhibition of PCTK1 (unknown origin) assessed as residual activity at 100 nM by KINOMEscan analysis relative to control
[13] = biological target: Vascular endothelial growth factor receptor 1 (Homo sapiens) (UniProt P17948); assay: Inhibition of FLT1 (unknown origin) assessed as residual activity at 100 nM by KINOMEscan analysis relative to control
Chain of Vascular endothelial growth factor receptor 1 (Homo sapiens) (P17948 whole entry): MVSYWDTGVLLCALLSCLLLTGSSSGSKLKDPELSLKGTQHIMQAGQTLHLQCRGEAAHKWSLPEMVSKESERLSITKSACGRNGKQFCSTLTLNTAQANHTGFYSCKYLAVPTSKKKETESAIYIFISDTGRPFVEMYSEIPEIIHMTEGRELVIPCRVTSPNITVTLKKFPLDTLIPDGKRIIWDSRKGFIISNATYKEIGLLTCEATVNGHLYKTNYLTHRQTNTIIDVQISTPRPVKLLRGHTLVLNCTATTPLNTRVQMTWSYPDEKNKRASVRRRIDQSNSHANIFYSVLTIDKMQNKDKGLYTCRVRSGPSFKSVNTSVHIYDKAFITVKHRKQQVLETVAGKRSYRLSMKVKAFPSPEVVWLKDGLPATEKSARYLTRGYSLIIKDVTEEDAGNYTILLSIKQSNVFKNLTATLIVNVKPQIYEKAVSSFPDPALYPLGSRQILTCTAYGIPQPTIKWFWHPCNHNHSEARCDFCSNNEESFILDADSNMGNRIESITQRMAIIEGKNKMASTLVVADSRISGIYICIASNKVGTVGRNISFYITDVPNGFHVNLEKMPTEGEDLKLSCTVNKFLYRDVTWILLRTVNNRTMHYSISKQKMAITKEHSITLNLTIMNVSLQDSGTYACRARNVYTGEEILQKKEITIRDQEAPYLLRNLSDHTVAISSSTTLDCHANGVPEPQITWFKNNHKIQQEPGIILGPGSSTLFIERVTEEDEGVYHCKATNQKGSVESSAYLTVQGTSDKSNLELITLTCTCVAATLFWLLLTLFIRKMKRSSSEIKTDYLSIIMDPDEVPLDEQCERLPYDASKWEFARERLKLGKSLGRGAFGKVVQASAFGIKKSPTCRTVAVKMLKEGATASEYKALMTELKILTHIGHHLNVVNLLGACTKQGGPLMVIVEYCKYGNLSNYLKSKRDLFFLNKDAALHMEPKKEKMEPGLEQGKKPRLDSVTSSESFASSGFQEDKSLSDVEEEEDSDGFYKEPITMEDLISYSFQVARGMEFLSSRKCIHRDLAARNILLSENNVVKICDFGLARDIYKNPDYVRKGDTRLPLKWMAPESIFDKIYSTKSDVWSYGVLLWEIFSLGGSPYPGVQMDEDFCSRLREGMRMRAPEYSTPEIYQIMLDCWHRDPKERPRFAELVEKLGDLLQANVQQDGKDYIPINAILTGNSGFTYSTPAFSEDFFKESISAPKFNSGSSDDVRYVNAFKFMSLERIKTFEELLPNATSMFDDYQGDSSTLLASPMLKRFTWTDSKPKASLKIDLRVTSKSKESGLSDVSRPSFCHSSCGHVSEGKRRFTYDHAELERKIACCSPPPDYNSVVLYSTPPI

[14] = biological target: Receptor-interacting serine/threonine-protein kinase 2 (Homo sapiens) (UniProt O43353); assay: Inhibition of RIPK2 (unknown origin) assessed as residual activity at 100 nM by KINOMEscan analysis relative to control
[15] = biological target: Serine/threonine-protein kinase Nek6 (Homo sapiens) (UniProt Q9HC98); assay: Inhibition of NEK6 (unknown origin) assessed as residual activity at 100 nM by KINOMEscan analysis relative to control
Chain of Serine/threonine-protein kinase Nek6 (Homo sapiens) (Q9HC98 whole entry): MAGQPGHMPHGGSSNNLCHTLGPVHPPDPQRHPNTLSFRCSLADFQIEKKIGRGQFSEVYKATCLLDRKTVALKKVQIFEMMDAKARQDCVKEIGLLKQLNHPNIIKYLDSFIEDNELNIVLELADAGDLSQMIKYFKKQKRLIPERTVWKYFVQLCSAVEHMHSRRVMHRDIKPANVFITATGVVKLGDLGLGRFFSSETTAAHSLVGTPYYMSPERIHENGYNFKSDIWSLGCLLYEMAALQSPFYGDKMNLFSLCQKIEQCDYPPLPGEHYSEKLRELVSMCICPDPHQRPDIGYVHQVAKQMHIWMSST

[16] = biological target: Tyrosine-protein kinase Fyn (Homo sapiens) (UniProt P06241); assay: Inhibition of FYN (unknown origin) assessed as residual activity at 100 nM by KINOMEscan analysis relative to control
Chain of Tyrosine-protein kinase Fyn (Homo sapiens) (P06241 2-537 limits assumed): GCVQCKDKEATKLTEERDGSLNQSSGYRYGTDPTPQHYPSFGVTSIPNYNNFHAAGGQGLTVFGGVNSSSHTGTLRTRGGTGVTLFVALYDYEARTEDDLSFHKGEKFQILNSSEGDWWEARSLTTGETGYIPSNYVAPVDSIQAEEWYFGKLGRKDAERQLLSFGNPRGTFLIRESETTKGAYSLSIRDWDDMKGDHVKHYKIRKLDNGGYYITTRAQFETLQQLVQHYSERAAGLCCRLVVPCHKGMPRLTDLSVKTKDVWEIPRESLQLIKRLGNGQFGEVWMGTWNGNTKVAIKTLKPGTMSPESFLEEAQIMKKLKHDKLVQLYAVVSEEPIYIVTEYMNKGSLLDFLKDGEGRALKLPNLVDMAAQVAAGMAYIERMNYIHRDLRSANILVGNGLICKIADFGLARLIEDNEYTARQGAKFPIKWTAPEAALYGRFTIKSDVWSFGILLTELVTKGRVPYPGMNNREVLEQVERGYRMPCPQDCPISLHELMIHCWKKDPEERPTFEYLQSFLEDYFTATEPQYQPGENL

Question: `COc1cc2nc(C)nc(N[C@H](C)c3cccc(-c4cn[nH]c4)c3)c2cc1OC` was tested. Which Activity [1] did it give?
Answer: The Activity was 76%.

Question: For `CNCc1ccccc1-c1csc([C@@H](C)Nc2nc(C)nc3cc(OC)c(OC)cc23)c1` [BAY-293], which Activity (K562) is on record?
Answer: Its Activity is “inactive”.

Question: With `COc1cc2ncnc(N[C@H](C)c3cccc4ccccc34)c2cc1OC` as the molecule, how does the Activity [2] read?
Answer: The Activity was 94%.

Question: What about the Activity [3] of the same molecule?
Answer: The Activity was 91%.

Question: What about the Activity [4] of the same molecule?
Answer: The Activity was 91%.

Question: What about the Activity [5] of the same molecule?
Answer: Its Activity is 94%.

Question: What about the Activity [6] of the same molecule?
Answer: Its Activity is 87%.

Question: And the Activity [7]?
Answer: The Activity was 76%.

Question: And the Activity [8]?
Answer: The Activity was 79%.

Question: What about the Activity [9] of the same molecule?
Answer: Its Activity is 91%.

Question: And the Activity [10]?
Answer: The Activity was 91%.

Question: And the inhibition (Homo sapiens)?
Answer: The inhibition was 37%.

Question: What about the Activity [11] of the same molecule?
Answer: Its Activity is 93%.

Question: And the Activity [12]?
Answer: Its Activity is 96%.

Question: What about the Activity [13] of the same molecule?
Answer: Its Activity is 93%.

Question: What about the Activity [14] of the same molecule?
Answer: Its Activity is 84%.

Question: What about the Activity [15] of the same molecule?
Answer: Its Activity is 79%.

Question: What about the Activity [16] of the same molecule?
Answer: The Activity was 85%.
